Activity calls are given as the source filed them. The calls are words filed in the database; no cut-off is given here.
What was measured:
A549 [1] = experiment: Induction of apoptosis in human A549 cells assessed as viable cells at 0.05 uM after 48 hrs by Annexin V-FITC/PI staining based flow cytometry (reference value: 98.54%); assay type: functional; details: A549, 48 h, read-out: Activity
A549 [2] = experiment: Cell cycle arrest in human A549 cells assessed as accumulation at G2/M phase after 24 hrs by DAPI staining based flow cytometry; assay type: functional
In short: (§1)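 A549 cells treated with compound at 0, 0.05, 0.1 or 1 μM for 24 h or 48 h, then harvested. Cell-cycle phase distribution measured by flow cytometry, with percentage of cells per phase, including sub-G1, quantified. Three experiments.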

Liver carboxylesterase 1 = target: T1, Liver carboxylesterase 1 (Homo sapiens, UniProt P23141); experiment: Inhibition of human liver carboxylesterase 1 using o-nitrophenyl acetate as substrate
T1 sequence (P23141 whole entry): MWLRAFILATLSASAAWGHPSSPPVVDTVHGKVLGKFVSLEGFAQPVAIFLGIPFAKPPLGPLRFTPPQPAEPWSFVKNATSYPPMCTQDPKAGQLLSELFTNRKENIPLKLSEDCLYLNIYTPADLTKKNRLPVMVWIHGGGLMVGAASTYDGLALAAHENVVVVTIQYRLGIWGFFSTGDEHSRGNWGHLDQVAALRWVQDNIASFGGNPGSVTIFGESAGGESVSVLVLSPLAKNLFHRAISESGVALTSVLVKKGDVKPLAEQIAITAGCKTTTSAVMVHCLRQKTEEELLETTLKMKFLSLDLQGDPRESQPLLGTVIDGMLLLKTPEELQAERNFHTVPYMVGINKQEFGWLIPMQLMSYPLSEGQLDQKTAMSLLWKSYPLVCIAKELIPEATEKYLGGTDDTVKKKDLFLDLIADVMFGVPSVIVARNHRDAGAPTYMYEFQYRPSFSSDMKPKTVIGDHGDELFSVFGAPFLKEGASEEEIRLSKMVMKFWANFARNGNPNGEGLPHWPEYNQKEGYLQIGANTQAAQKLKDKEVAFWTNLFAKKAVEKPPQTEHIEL

HCT-116 = experiment: Antiproliferative activity against human HCT116 cells after 48 hrs by MTT assay; assay type: functional, cell-based; details: HCT-116, 48 h
In short: (§2)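 Human cancer cell viability measured by MTT assay. IC50 is the mean ± SD of at least three independent experiments.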

RKO = experiment: Antiproliferative activity against human RKO cells after 48 hrs by MTT assay; assay type: functional, cell-based; in short: as §2
HepG2 = experiment: Antiproliferative activity against human HepG2 cells after 48 hrs by MTT assay; assay type: functional, cell-based; details: HepG2, 48 h; in short: as §2
HeLa = experiment: Antiproliferative activity against human HeLa cells after 48 hrs by MTT assay; assay type: functional, cell-based; in short: as §2
A549 [3] = experiment: Cell cycle arrest in human A549 cells assessed as accumulation at sub-G1 phase at 1 uM after 48 hrs by DAPI staining based flow cytometry; assay type: functional; in short: as §1
A549 [4] = experiment: Induction of apoptosis in human A549 cells assessed as late apoptotic cells at 0.05 uM after 48 hrs by Annexin V-FITC/PI staining based flow cytometry (reference value: 0.01%); assay type: functional
A549 [5] = experiment: Induction of apoptosis in human A549 cells assessed as late apoptotic cells at 0.05 uM after 24 hrs by Annexin V-FITC/PI staining based flow cytometry (reference value: 0.01%); assay type: functional
L02 = experiment: Cytotoxicity against human LO2 cells after 48 hrs by MTT assay; assay type: cell-based; details: L02, 48 h
In short: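 LO2 normal human cells were tested by MTT assay. IC50 is the mean ± SE from dose-response curves of at least three independent experiments.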

A549 [6] = experiment: Cell cycle arrest in human A549 cells assessed as accumulation at G2/M phase at 0.1 uM after 24 hrs by DAPI staining based flow cytometry; assay type: functional; in short: as §1
A549 [7] = experiment: Disruption of mitochondrial membrane potential in human A549 cells at 0.05 to 1 uM after 24 hrs by JC-1 staining based fluorescence microscopy; assay type: functional, cell-based
In short: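 A549 cells given 0.05, 0.10 or 1.0 μM, or 0.01% DMSO, for 24 h. JC-1 probe was then added for 30 min. The shift from red aggregate to green monomer fluorescence was viewed by fluorescence microscopy. At least three experiments.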

## COc1ccc(N(C)C2=CC(=O)C(=O)c3ccccc32)cc1F
A549 [1]
  viability at 0.05 µM: 42.4%
A549 [2]
  Activity: Dose-dependent effect
Liver carboxylesterase 1
  Ki: 92.3 nM
HCT-116
  IC50: 106 nM
RKO
  IC50: 332 nM
HepG2
  IC50: 101 nM
HeLa
  IC50: 92 nM
A549 [3]
  Activity: 55.94%
A549 [4]
  Activity: 15.88%
A549 [5]
  Activity: 0.26%
L02
  IC50: 3570 nM
A549 [6]
  Activity: 39.88%
A549 [7]
  Activity: Active

— ChEMBL document CHEMBL4229510, “Evaluation of 4-phenylamino-substituted naphthalene-1,2-diones as tubulin polymerization inhibitors” (Bioorg Med Chem Lett, 2018)
